Results on 15 molecules are retold here after ChEMBL document CHEMBL1141840, “Antifungal metabolites from the marine sponge Pachastrissa sp.: new bengamide and bengazole derivatives” (1999).

≈ marks a conversion by molar mass, not a printed value. Calls of active or inactive are those of the source. The calls are words filed in the database; no cut-off is given here.

Assay [1] deals with Candida albicans. In words: Antifungal activity against Candida albicans CIP 118079 after 24 hrs by liquid-phase turbidimetric system. The assay is classed as functional. The conditions noted are these: for MIC: CIP 118079, 24 h. Put shortly: (§1)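 Fungal growth followed in liquid culture by turbidimetry, read automatically every 30 min over 24 h, with compounds tested at various concentrations.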

Assay [2] concerns Saccharomyces cerevisiae. Nature of the assay: Antimicrobial activity against Saccharomyces cerevisiae ATCC 28383 after 24 hrs by liquid-phase turbidimetric system. It is filed as functional, organism-based. In a few lines: as §1

Regarding `C[C@H](O)[C@@H](O)[C@@H](O)C[C@@H](O)c1coc(Cc2cnco2)n1`, the result in assay [1] and in assay [2] was inactive.
As to `CCCCCCCCCCCCCC(=O)O[C@H]1CC[C@H](NC(=O)[C@H](OC)[C@H](O)[C@@H](O)[C@H](O)/C=C/C(C)C)C(=O)NC1`, the result in assay [1] and in assay [2] was inactive.
What is called MIC is the lowest concentration that inhibits growth of the organism. Read a low MIC as inhibition by little substance. `CC(C)CCCCCCCCCCCCC(=O)O[C@H](C[C@H](O)[C@H](O)[C@H](C)O)c1coc(Cc2cnco2)n1` gave an MIC in assay [1] of 0.8 µg/mL (≈ 1.49 µM). Also, the outcome in assay [2] was inactive.
In the case of `CO[C@@H](C(=O)N[C@H]1CC[C@H](OC(=O)CCCCCCCCCCCC(C)C)CNC1=O)[C@H](O)[C@@H](O)[C@H](O)/C=C/C(C)C`, the outcome in assay [1] and in assay [2] was inactive.
The molecule `CCCCCCCCCCCCCCCC(=O)O[C@@H](C)[C@@H](O)[C@@H](O)C[C@@H](O)c1coc(Cc2cnco2)n1` showed an MIC in assay [1] of 0.8 µg/mL (≈ 1.49 µM). In addition, in assay [2], the result was inactive.
`CCCCCCCCCCCCCCC(=O)O[C@H](C[C@H](O)[C@H](O)[C@H](C)O)c1coc(Cc2cnco2)n1`: 0.8 µg/mL (≈ 1.53 µM) was the least that counted as inhibitory in assay [1] (MIC). For the same molecule, the result in assay [2] was inactive.
In the same order, the values of `CC(C)CCCCCCCCCCCC(=O)O[C@@H](C)[C@@H](O)[C@@H](O)C[C@@H](O)c1coc(Cc2cnco2)n1` are 0.8 µg/mL (≈ 1.53 µM) and “inactive”.
In the same order, the values of `CCCCCCCCCCCCCC(=O)O[C@H](C[C@H](O)[C@H](O)[C@H](C)O)c1coc(Cc2cnco2)n1` are 0.8 µg/mL (≈ 1.57 µM) and “inactive”.
With `CCCCCCCCCCCCCC(=O)O[C@H]1CC[C@H](NC(=O)[C@H](OC)[C@H](O)[C@@H](O)[C@H](O)/C=C/C(C)C)C(=O)N(C)C1`, the outcome in assay [1] and in assay [2] was inactive.
For `CCCCCCCCCCCCCCCC(=O)O[C@H](C[C@H](O)[C@H](O)[C@H](C)O)c1coc(Cc2cnco2)n1`, the MIC in assay [1] was found to be 0.8 µg/mL (≈ 1.49 µM). Further, the outcome in assay [2] was inactive.
In the same order, the values of `CC(C)CCCCCCCCCCCCC(=O)O[C@@H](C)[C@@H](O)[C@@H](O)C[C@@H](O)c1coc(Cc2cnco2)n1` are 0.8 µg/mL (≈ 1.49 µM) and “inactive”.
Turning to `CO[C@@H](C(=O)N[C@H]1CCCCNC1=O)[C@H](O)[C@@H](O)[C@H](O)/C=C/C(C)C`, the outcome in assay [1] and in assay [2] was inactive.
As for `CCCCCCCCCCCCCCC(=O)O[C@@H](C)[C@@H](O)[C@@H](O)C[C@@H](O)c1coc(Cc2cnco2)n1`, the minimum inhibitory concentration (MIC) in assay [1] worked out at 0.8 µg/mL (≈ 1.53 µM). Further, in assay [2], the outcome was inactive.
For `CCCCCCCCCCCCCC(=O)O[C@@H](C)[C@@H](O)[C@@H](O)C[C@@H](O)c1coc(Cc2cnco2)n1`, the MIC in assay [1] was found to be 0.8 µg/mL (≈ 1.57 µM). Further, the outcome in assay [2] was inactive.
In the same order, the values of `CC(C)CCCCCCCCCCCC(=O)O[C@H](C[C@H](O)[C@H](O)[C@H](C)O)c1coc(Cc2cnco2)n1` are 0.8 µg/mL (≈ 1.53 µM) and “inactive”.
